Columns and labels:
[1] = target: T1, Prostaglandin E2 receptor EP4 subtype (Homo sapiens, UniProt P35408); assay: Antagonist activity at human EP4 receptor expressed in HEK293 cells assessed as inhibition of PGE2-induced cAMP level by HTS assay; format: functional, cell-based; details: for Kb: read-out: pA2 (converted)
[2] = test system: Rattus norvegicus; assay: Analgesic activity in po dosed rat assessed as inhibition of carrageenan-induced mechanical hyperalgesia measured at 1 hr post dose; format: functional; details: read-out: MED
In short: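 Rats dosed orally. Mechanical hyperalgesia was induced with carrageenan and assessed 1 h post dose. The value is the minimum effective dose (MED, mg/kg PO).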

[3] = Half life in human liver microsomes; format: ADME, microsome
[4] = target: T1, Prostaglandin E2 receptor EP4 subtype; assay: Displacement of [3H]PGE from human EP4 receptor expressed in HEK293 cell membranes
In short: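 Membrane binding assay using [3H]PGE2 with membranes from HEK-293 cells expressing human EP4. The value is expressed as Ki.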

[5] = target: T2, Prostaglandin E2 receptor EP1 subtype (Homo sapiens, UniProt P34995); assay: Antagonist activity at human EP1 receptor
T2 sequence (P34995 whole entry): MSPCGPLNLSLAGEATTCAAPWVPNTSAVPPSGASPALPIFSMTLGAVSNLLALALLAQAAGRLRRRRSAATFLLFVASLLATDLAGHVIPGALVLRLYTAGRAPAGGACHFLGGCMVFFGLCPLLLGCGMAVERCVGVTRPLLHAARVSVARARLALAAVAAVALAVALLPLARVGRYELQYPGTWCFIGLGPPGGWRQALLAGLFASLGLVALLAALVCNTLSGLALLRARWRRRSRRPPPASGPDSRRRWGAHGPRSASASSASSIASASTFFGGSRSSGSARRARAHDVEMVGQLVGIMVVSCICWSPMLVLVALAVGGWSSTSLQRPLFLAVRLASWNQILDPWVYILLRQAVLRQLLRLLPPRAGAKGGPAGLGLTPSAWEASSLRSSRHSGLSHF

[6] = Apparent permeability from apical to basolateral side in human Caco2 cells; format: ADME, cell-based; details: Caco-2
In short: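 Caco-2 monolayer permeability (Papp, apical to basolateral) was measured under constant pH, with the apical side at pH 6.5 and the basolateral side at pH 7.4.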

[7] = target: T3, Prostaglandin E2 receptor EP3 subtype (Homo sapiens, UniProt P43115); assay: Antagonist activity at human EP3 receptor
T3 sequence (P43115 whole entry): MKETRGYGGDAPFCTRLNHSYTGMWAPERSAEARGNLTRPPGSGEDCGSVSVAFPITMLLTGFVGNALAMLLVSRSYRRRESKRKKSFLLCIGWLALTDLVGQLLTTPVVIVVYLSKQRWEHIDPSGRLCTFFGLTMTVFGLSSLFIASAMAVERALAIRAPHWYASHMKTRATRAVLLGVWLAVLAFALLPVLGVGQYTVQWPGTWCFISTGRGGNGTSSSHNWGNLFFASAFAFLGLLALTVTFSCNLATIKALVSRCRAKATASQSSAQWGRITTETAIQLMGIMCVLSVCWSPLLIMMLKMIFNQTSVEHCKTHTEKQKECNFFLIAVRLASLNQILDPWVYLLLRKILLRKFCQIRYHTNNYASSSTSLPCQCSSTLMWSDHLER

[8] = target: Prostaglandin E2 receptor EP2 subtype (Homo sapiens, UniProt P43116); assay: Antagonist activity at human EP2 receptor
[9] = Efflux ratio of apparent permeability in human Caco2 cells; format: ADME, cell-based; details: Caco-2
In short: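 Caco-2 human colon carcinoma monolayers. Permeability measured in both directions (apical to basolateral and basolateral to apical) under constant pH: apical pH 6.5, basolateral pH 7.4. Efflux ratio taken as Papp B→A divided by Papp A→B.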

[10] = Genotoxicity in CHL cells after 72 hrs using acridine orange stain by fluorescence microscopic based micronucleus test; format: toxicity, cell-based, Cricetulus griseus; details: chinese hamster
[11] = Apparent permeability from basolateral to apical side in human Caco2 cells; format: ADME, cell-based; details: Caco-2
In short: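 Caco-2 permeability was measured basolateral to apical under the same pH conditions as the apical-to-basolateral direction (apical 6.5, basolateral 7.4). Efflux ratio was derived from the two directions.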

[12] = Solubility of the compound in pH 6.5 PBS; format: physicochemical

Sequence of Prostaglandin E2 receptor EP2 subtype (P43116 whole entry): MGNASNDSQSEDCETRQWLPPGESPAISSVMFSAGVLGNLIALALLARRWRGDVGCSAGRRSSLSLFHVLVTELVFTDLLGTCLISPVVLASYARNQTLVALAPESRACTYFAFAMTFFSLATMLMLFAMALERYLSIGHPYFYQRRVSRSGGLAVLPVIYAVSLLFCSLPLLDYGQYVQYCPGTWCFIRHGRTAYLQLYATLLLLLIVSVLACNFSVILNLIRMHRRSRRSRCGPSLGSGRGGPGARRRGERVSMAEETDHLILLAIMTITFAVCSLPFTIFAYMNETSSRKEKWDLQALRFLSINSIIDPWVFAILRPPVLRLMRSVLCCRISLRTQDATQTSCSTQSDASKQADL
T1 sequence (P35408 whole entry): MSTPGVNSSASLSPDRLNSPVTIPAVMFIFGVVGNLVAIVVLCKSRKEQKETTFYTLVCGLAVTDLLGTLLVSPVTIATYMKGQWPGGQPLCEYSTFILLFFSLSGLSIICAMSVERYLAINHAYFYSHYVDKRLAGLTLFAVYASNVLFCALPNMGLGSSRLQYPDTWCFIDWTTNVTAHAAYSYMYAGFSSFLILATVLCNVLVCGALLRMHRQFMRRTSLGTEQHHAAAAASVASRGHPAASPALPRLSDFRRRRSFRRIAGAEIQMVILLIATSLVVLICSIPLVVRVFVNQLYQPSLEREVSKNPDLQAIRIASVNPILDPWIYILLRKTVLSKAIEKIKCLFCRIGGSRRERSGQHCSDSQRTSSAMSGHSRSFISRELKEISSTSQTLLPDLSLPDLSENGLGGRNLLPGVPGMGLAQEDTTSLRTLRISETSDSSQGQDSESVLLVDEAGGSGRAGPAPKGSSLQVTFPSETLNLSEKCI

| IC50 [1] [nM] | half-life [3] [h] | IC50 [4] [nM] | IC50 [5] [nM] | Papp A→B [6] [×10⁻⁶ cm/s] | IC50 [7] [nM] | IC50 [8] [nM] | Compound | further results |
| --- | --- | --- | --- | --- | --- | --- | --- | --- |
| 1790 |  |  |  |  |  |  | C[C@H](NC(=O)c1cc(Cl)cnc1Oc1cccc(OC(F)(F)F)c1)c1ccc(C(=O)O)cc1 |  |
| 25.9 | > 2 | 9.68 | > 20000 | 30.3 | > 20000 | 4360 | C[C@H](NC(=O)c1cc(Cl)cnc1Oc1ccc(F)cc1)c1ccc(C(=O)O)cc1 | minimal effective dose [2]: 10 mg/kg; Kb [1]: 2.45 nM |
| 302 |  |  |  |  |  |  | O=C(NCc1ccc(C(=O)NS(=O)(=O)c2cccc(Cl)c2)cc1)c1cccc(OCc2nc3cc(F)ccc3s2)c1 |  |
| 41.1 |  |  |  |  |  |  | C[C@H](NC(=O)c1cc(Cl)ccc1Oc1cccc(Cl)c1)c1ccc(C(=O)O)cc1 |  |
| 254 |  | 37.9 | > 20000 | 20.1 | > 20000 | 1290 | O=C(O)c1ccc(CNC(=O)c2cc(Cl)cnc2Oc2ccc(F)cc2)cc1 |  |
| 21.8 | > 2 | 5.02 |  |  |  |  | C[C@H](NC(=O)c1cc(Cl)cnc1Oc1cccc(Cl)c1)c1ccc(C(=O)O)cc1 |  |
| 2940 |  |  |  |  |  |  | Cc1cnc(Oc2ccc(F)cc2)c(C(=O)NCc2ccc(C(=O)O)cc2)c1 |  |
| 36.2 | > 2 | 13.4 | > 20000 | 0.644 | > 20000 | 3320 | C[C@H](NC(=O)c1cc(Cl)cnc1Oc1cccc(C#N)c1)c1ccc(C(=O)O)cc1 | efflux ratio [9]: 40; Activity [10]: Toxic; Papp B→A [11]: 25.8 ×10⁻⁶ cm/s |
| < 50 |  |  |  |  |  |  | C[C@H](NC(=O)c1cc(Cl)cnc1Oc1cc(F)ccc1F)c1ccc(C(=O)O)cc1 |  |
| < 50 |  |  |  |  |  |  | C[C@H](NC(=O)c1cc(Cl)cnc1Oc1cc(F)cc(F)c1)c1ccc(C(=O)O)cc1 |  |
| 30.6 | > 2 | 8.76 | > 20000 | 41.9 | > 20000 | 1620 | C[C@H](NC(=O)c1cc(Cl)ccc1Oc1cccc(F)c1)c1ccc(C(=O)O)cc1 | minimal effective dose [2]: 10 mg/kg; Kb [1]: 1.26 nM |
|  |  | 181 |  | 20.1 |  |  | CCC(NC(=O)c1cc(F)cnc1Oc1ccc(F)cc1)c1ccc(C(=O)O)cc1 (racemic) |  |
| < 50 |  |  |  |  |  |  | C[C@H](NC(=O)c1cc(Cl)cnc1Oc1cccc(F)c1F)c1ccc(C(=O)O)cc1 |  |
| 370 | > 2 |  |  |  |  |  | O=C(O)c1ccc(CNC(=O)c2cccc(OCc3nc4cc(F)ccc4s3)c2)cc1 | solubility [12]: > 10 µM |
| 575 | > 2 | 104 | > 20000 | 25.3 | > 20000 | > 20000 | O=C(O)c1ccc(CNC(=O)c2cc(F)cnc2Oc2ccc(F)cc2)cc1 | solubility [12]: > 10 µM; Ki [4]: 73 nM |
| > 5000 |  |  |  |  |  |  | Cc1ccc(C(=O)NCc2ccc(C(=O)O)cc2)c(Oc2ccc(F)cc2)n1 |  |
